These results are taken from ChEMBL document CHEMBL4028870, “Controlling Plasma Stability of Hydroxamic Acids: A MedChem Toolbox” (J Med Chem, 2017).

Data set [1] is described as follows: Half life in rat liver microsomes at 1 uM up to 120 mins by LC-MS/MS analysis. It counts as ADME, microsome. In a few lines:
(§1)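 Run under non-oxidative conditions, in duplicate at 37 °C: 1 µM test compound (1% methanol) with 1 mg/mL rat liver or rat intestinal microsomal protein. Samples taken at 0, 15, 30, 60 and 120 min and quenched with 4 volumes of cold methanol or acetonitrile containing 200 nM internal standard. Triplicate controls used denatured microsomes. LC-MS/MS gave % remaining versus T0; t1/2 = −0.693/k.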
For orientation: Liver microsomes are a subcellular fraction often used to study metabolism.

The nature of data set [2]: Half life in human liver microsomes at 10 uM up to 120 mins by LC-MS/MS analysis. It counts as ADME, microsome.
Data set [3] in a line: Half life in rat intestinal microsomes at 1 uM up to 120 mins by LC-MS/MS analysis. It counts as ADME, Intestine, Microsome. In a few lines:
as §1

Data set [4] concerns Plasma. In words: Stability in rat plasma at 10 uM up to 360 mins in presence of EDTA by LC-MS/MS analysis. The format is ADME, cell-free. The conditions noted are these: 6 h. In a few lines: (§2)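 Rat plasma incubated in duplicate at 37 °C with 10 µM test compound (1% methanol), plus either 1 mM DTNB (11) or 0.5 mM EDTA (12). Duplicate controls used methanol in place of the inhibitor. Samples taken from 0 to 360 min and quenched with 9 volumes of cold methanol containing internal standard. Remaining compound measured by LC-MS/MS relative to T0.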

For data set [5], the target named is T1, Liver carboxylesterase 1 (Homo sapiens, UniProt P23141).
T1 sequence (P23141 whole entry): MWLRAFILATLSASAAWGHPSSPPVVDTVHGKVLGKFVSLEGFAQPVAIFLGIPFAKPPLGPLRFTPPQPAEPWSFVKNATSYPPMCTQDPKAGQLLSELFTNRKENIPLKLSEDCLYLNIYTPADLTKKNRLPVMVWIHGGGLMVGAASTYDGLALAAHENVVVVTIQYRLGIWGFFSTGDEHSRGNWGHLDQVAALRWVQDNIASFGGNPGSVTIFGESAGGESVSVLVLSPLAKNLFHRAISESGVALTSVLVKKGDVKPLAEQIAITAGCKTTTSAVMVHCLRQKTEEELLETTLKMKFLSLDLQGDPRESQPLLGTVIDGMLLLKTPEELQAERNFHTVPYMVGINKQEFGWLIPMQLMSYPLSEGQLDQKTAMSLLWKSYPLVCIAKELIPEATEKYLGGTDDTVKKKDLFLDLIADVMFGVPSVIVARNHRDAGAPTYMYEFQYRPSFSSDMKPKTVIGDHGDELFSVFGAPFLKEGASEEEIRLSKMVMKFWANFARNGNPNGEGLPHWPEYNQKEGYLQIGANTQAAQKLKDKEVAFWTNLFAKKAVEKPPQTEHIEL
The data set is described as follows: Drug metabolism assessed as human CES1-mediated compound hydrolysis after 6 hrs. It counts as ADME.

Data set [6] deals with T2, Liver carboxylesterase 1 (Mus musculus, UniProt Q8VCC2).
T2 sequence (Q8VCC2 whole entry): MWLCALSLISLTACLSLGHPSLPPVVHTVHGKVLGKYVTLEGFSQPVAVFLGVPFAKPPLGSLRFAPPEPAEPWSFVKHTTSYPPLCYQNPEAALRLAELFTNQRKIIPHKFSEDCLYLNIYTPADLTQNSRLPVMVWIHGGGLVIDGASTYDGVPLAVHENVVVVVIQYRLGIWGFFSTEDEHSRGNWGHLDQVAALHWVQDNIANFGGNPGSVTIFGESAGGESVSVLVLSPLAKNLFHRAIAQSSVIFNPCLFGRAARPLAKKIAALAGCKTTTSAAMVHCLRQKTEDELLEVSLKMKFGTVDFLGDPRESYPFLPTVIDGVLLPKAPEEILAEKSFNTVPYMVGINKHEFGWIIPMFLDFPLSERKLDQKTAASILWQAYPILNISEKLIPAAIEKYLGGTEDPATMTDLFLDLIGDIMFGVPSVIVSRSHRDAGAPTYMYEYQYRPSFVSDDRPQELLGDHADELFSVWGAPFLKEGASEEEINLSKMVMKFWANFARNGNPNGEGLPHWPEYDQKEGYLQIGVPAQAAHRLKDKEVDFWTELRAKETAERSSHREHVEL
In words: Drug metabolism assessed as mouse CES1-mediated compound hydrolysis after 6 hrs. It counts as ADME.

The nature of data set [7]: Half life in rat plasma at 10 uM up to 360 mins by LC-MS/MS analysis. It counts as ADME, cell-free. An outline of the steps: (§3)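 Plasma incubated in duplicate at 37 °C with 10 µM test compound (1% methanol; from 1 mM methanol stock). Samples taken at 0, 15, 30, 60, 120, 240 and 360 min and quenched with 9 volumes of ice-cold methanol containing 500 nM internal standard, then centrifuged. Analyte/IS area ratios were quantified by LC-MS/MS as % remaining versus T0. t1/2 = −0.693/k, with k from the slope of log % remaining versus time.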

Data set [8] can be described thus: Half life in human plasma at 10 uM up to 360 mins by LC-MS/MS analysis. The format is ADME, cell-free. An outline of the steps:
as §3

In data set [9] the test system is Plasma. The data set is described as follows: Stability in rat plasma at 10 uM up to 360 mins in presence of DTNB by LC-MS/MS analysis. The conditions noted are these: 6 h. It counts as ADME, cell-free. In a few lines:
as §2

Data set [10] has as its system Plasma. The data set is described as follows: Half life in rat plasma at 10 uM up to 360 mins in presence of 3-cyclohexylpropanehydroxamic acid by LC-MS/MS analysis. It counts as ADME, cell-free. The conditions noted are these: 6 h.
For data set [11], the system named is Plasma. In words: Half life in rat plasma at 10 uM up to 360 mins in presence of 4-cyclohexylbutanehydroxamic acid by LC-MS/MS analysis. It counts as ADME, cell-free. Particulars: 6 h.
Data set [12] in a line: Half life in rat plasma at 10 uM up to 360 mins in presence of N-hydroxy-N'-phenylsuccinamide by LC-MS/MS analysis. It counts as ADME, cell-free. Particulars: with N-hydroxy-N'-phenylsuccinamide (concentration not stated).

By half-life is commonly meant the time in which the quantity being followed falls by half. In data set [1], `CCOC(=O)[C@H](CCc1ccccc1)N[C@@H](C)C(=O)N1[C@H](C(=O)O)C[C@H]2CCCC[C@@H]21` [TRANDOLAPRIL] displayed a half-life at 1 µM of 7 min. Also, the half-life at 10 µM in data set [2] amounted to 20 min.
Take `CC(=O)Oc1cc2c(s1)CCN(C(C(=O)C1CC1)c1ccccc1F)C2` (stereo not given) [PRASUGREL]: the half-life at 1 µM in data set [3] stood at 1 min.
Regarding `O=C(CCc1ccccc1)NO`, the Stability result in the data set with Plasma [4] is given as “Unstable”. In addition, the half-life at 1 µM is 15 min in [1] and greater than 360 min in [3]. Further, the Drug metabolism result at Liver carboxylesterase 1 [5] and on Liver carboxylesterase 1 [6] was “Metabolite_Detected” throughout.
Consider `O=C(NO)C(Cc1ccc2ccccc2c1)C(=O)NCc1ccccc1` (stereo not given), for which the half-life at 10 µM is 6 min in [7] and greater than 360 min in data set [8]. Further, the Stability result with Plasma [4] is “Unstable”. Further, the Drug metabolism result at Liver carboxylesterase 1 [5] and at Liver carboxylesterase 1 [6] was “Metabolite_Detected” in each case.
In the case of `O=C(CCC12CC3CC(CC(C3)C1)C2)NO`, the figures for the half-life at 10 µM in data set [7] and in [8] were 30 min and greater than 360 min, respectively. Moreover, in the data set on Plasma [9], the Stability entry is listed as “Unstable”.
For the molecule `O=C(CCCc1ccccc1)NO` [PHENYLBUTYRYLHYDROXAMIC ACID], the values for the t1/2 in the data set with Plasma [10] and with Plasma [11] were 1360 min and 1850 min, respectively. Also, the half-life at 10 µM in data set [12] was 1200 min. Moreover, in the data set with Plasma [4], the Stability entry is listed as “Unstable”.
